# Measurements: ChEMBL document CHEMBL1130388, “Synthesis of racemic 6,7,8,9-tetrahydro-3-hydroxy-1H-1-benzazepine-2,5-diones as antagonists of N-methyl-d-aspartate (NMDA) and alpha-amino-3-hydroxy-5-methylisoxazole-4-propionic acid (AMPA) receptors” (J Med Chem, 1997)
# What was measured:
# [1] = biological target: Glutamate NMDA receptor (Rattus norvegicus) (UniProt P35439+Q00959+Q00960+Q00961+Q62645+Q8VHN2+Q9R1M7); assay: Inhibition of N-methyl-D-aspartate glutamate receptor was measured in oocytes expressing cloned rat brain receptor subunits (NR1A/2C); format: cell-based; conditions: Oocyte
# Outline: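 Xenopus oocytes expressing cloned rat NR1A/2C subunits, voltage-clamped at -70 mV. Currents were evoked by 1 μM glycine plus 100 μM glutamate. The apparent dissociation constant (Kb) was calculated from current inhibition assuming simple competitive antagonism, and reported with 95% confidence intervals adjusted to the linear scale.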
# [2] = Selectivity index measured as the kb ratio of AMPA to that of NMDA.
# Outline: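 Steady-state selectivity index: Kb at AMPA receptors (rat cortex poly(A)+ RNA oocytes, 10 μM AMPA) divided by Kb at NR1A/2C NMDA receptors (1 μM glycine, 100 μM glutamate), both from oocyte current inhibition at -70 mV.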
# [3] = biological target: Glutamate receptor ionotropic, AMPA (Rattus norvegicus) (UniProt P19491+P19492+P19493+P19490); assay: Inhibition of Ionotropic glutamate receptor AMPA-preferring non-NMDA receptors was measured in oocytes expressing rat brain poly(A)+ RNA isolated from the cerebral cortex.; format: cell-based; conditions: Oocyte
# [4] = biological target: Glutamate receptor ionotropic, NMDA 1 (Rattus norvegicus, UniProt P35439); assay: Antagonism of N-methyl-D-aspartate glutamate receptor 1 sites using [3H]DCKA as a radioligand
Kb [1] [nM],Selectivity index [2],Kb [3] [nM],IC50 [4] [nM],SMILES
740,31,23000,,O=c1cc(O)c2c([nH]c1=O)CCCC2
4.1,120,510,,CC1c2c(O)cc(=O)c(=O)[nH]c2C[C@H](Cl)[C@H]1Cl (stereo partly specified)
120,44,5300,,CC1Cc2[nH]c(=O)c(=O)cc(O)c2CC1C (stereo unspecified)
42,19,780,130,O=c1cc(O)c2c([nH]c1=O)C[C@H](Cl)[C@@H](Cl)C2

# Further lines, the molecule ahead of its results:
SMILES,Kb [1] [nM],Selectivity index [2],Kb [3] [nM],IC50 [4] [nM]
O=c1cc(O)c2c([nH]c1=O)C1CCC2C1 (stereo unspecified),2800,75,,
CCC1c2c(O)cc(=O)c(=O)[nH]c2C[C@H](Cl)[C@H]1Cl (stereo partly specified),2.8,260,720,
O=c1cc(O)c2c([nH]c1=O)C1CCC2CC1,260,300,79000,
